Source: ChEMBL document CHEMBL1926642, “Relevance of the C-5 position to schweinfurthin induced cytotoxicity” (2011)

How the values were obtained:
Type in all cases: functional
HL-60(TB) = experiment: Growth inhibition of human HL-60(TB) cells after 48 hrs by sulforhodamine B assay; conditions: HL-60, 48 h
In short: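 Run in the NCI 60 cell-line screen as the full 5-dose assay that follows initial single-dose testing; GI50 is read from the dose series.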

K562 = experiment: Growth inhibition of human K562 cells after 48 hrs by sulforhodamine B assay; conditions: K562, 48 h
RPMI-8226 = experiment: Growth inhibition of human RPMI8226 cells after 48 hrs by sulforhodamine B assay; conditions: RPMI-8226, 48 h
EKVX = experiment: Growth inhibition of human EKVX cells after 48 hrs by sulforhodamine B assay
NCI-H226 = experiment: Growth inhibition of human NCI-H226 cells after 48 hrs by sulforhodamine B assay; conditions: NCI-H226, 48 h
NCI-H322M = experiment: Growth inhibition of human NCI-H322M cells after 48 hrs by sulforhodamine B assay
NCI-H460 = experiment: Growth inhibition of human NCI-H460 cells after 48 hrs by sulforhodamine B assay; conditions: NCI-H460, 48 h
NCI-H522 = experiment: Growth inhibition of human NCI-H522 cells after 48 hrs by sulforhodamine B assay; conditions: NCI-H522, 48 h
COLO 205 = experiment: Growth inhibition of human COLO205 cells after 48 hrs by sulforhodamine B assay; conditions: COLO 205, 48 h
HCC 2998 = experiment: Growth inhibition of human HCC2998 cells after 48 hrs by sulforhodamine B assay; conditions: HCC 2998, 48 h
HCT-15 = experiment: Growth inhibition of human HCT15 cells after 48 hrs by sulforhodamine B assay; conditions: HCT-15, 48 h
KM12 = experiment: Growth inhibition of human KM12 cells after 48 hrs by sulforhodamine B assay; conditions: KM12, 48 h
SF-268 = experiment: Growth inhibition of human SF268 cells after 48 hrs by sulforhodamine B assay; conditions: SF-268, 48 h
SF-295 = experiment: Growth inhibition of human SF295 cells after 48 hrs by sulforhodamine B assay; conditions: SF-295, 48 h
SNB-19 = experiment: Growth inhibition of human SNB19 cells after 48 hrs by sulforhodamine B assay; conditions: SNB-19, 48 h
SNB-75 = experiment: Growth inhibition of human SNB75 cells after 48 hrs by sulforhodamine B assay; conditions: SNB-75, 48 h
LOX IMVI = experiment: Growth inhibition of human LOXIMVI cells after 48 hrs by sulforhodamine B assay
M14 = experiment: Growth inhibition of human M14 cells after 48 hrs by sulforhodamine B assay; conditions: M14, 48 h
SK-MEL-2 = experiment: Growth inhibition of human SK-MEL-2 cells after 48 hrs by sulforhodamine B assay; conditions: SK-MEL-2, 48 h
SK-MEL-28 = experiment: Growth inhibition of human SK-MEL-28 cells after 48 hrs by sulforhodamine B assay; conditions: SK-MEL-28, 48 h
SK-MEL-5 = experiment: Growth inhibition of human SK-MEL-5 cells after 48 hrs by sulforhodamine B assay; conditions: SK-MEL-5, 48 h
UACC-257 = experiment: Growth inhibition of human UACC257 cells after 48 hrs by sulforhodamine B assay; conditions: UACC-257, 48 h
UACC-62 = experiment: Growth inhibition of human UACC62 cells after 48 hrs by sulforhodamine B assay; conditions: UACC-62, 48 h
IGROV-1 = experiment: Growth inhibition of human IGROV1 cells after 48 hrs by sulforhodamine B assay; conditions: IGROV-1, 48 h
OVCAR-3 = experiment: Growth inhibition of human OVCAR3 cells after 48 hrs by sulforhodamine B assay; conditions: OVCAR-3, 48 h
OVCAR-4 = experiment: Growth inhibition of human OVCAR4 cells after 48 hrs by sulforhodamine B assay; conditions: OVCAR-4, 48 h
NCI/ADR-RES = experiment: Growth inhibition of human NCI/ADR-RES cells after 48 hrs by sulforhodamine B assay
SK-OV-3 = experiment: Growth inhibition of human SKOV3 cells after 48 hrs by sulforhodamine B assay; conditions: SK-OV-3, 48 h
786-0 = experiment: Growth inhibition of human 786-0 cells after 48 hrs by sulforhodamine B assay; conditions: 786-0, 48 h
CAKI-1 = experiment: Growth inhibition of human Caki1 cells after 48 hrs by sulforhodamine B assay; conditions: CAKI-1, 48 h
SN12C = experiment: Growth inhibition of human SN12C cells after 48 hrs by sulforhodamine B assay
T47D = experiment: Growth inhibition of human T47D cells after 48 hrs by sulforhodamine B assay
[1] = read-out: pLC50 (the source's name) (converted)

Compound COc1cc(/C=C/c2cc(F)c3c(c2)C[C@@H]2C(C)(C)[C@H](O)CC[C@@]2(C)O3)cc(O)c1C/C=C(\C)CCC=C(C)C has a GI50 (HL-60(TB)) of 1820 nM, a CC50 (HL-60(TB); [1]) greater than 100 µM and a TGI (HL-60(TB); read-out: pTGI (converted)) of 5.5 µM. The GI50 (K562) was 2400 nM, the LC50 (K562) was greater than 100 µM and the GI50 (RPMI-8226) was 2040 nM. It also gave an LC50 (RPMI-8226) greater than 100 µM, a TGI (RPMI-8226; read-out: pTGI (converted)) of 4.79 µM and a GI50 (EKVX) of 11.7 µM. For the same compound, the LC50 (50% lethal concentration) (EKVX) was 91.2 µM, the TGI (EKVX; read-out: pTGI (converted)) was 33.1 µM and the GI50 (NCI-H226) was 18.6 µM. The LC50 (NCI-H226) was greater than 100 µM, the TGI (NCI-H226; read-out: pTGI (converted)) was 45.7 µM and the GI50 (NCI-H322M) was 34.7 µM. The LC50 (NCI-H322M) was greater than 100 µM, the TGI (NCI-H322M; read-out: pTGI (converted)) was greater than 100 µM and the GI50 (NCI-H460) was 1860 nM. For the same compound, the LC50 (concentration killing 50% of cells) (NCI-H460) was 6.76 µM, the TGI (NCI-H460; read-out: pTGI (converted)) was 3.55 µM and the GI50 (NCI-H522) was 2190 nM. For the same compound, the LC50 (NCI-H522) was 30.9 µM, the TGI (NCI-H522; read-out: pTGI (converted)) was 6.92 µM and the GI50 (COLO 205) was 12 µM. For the same compound, the LC50 (COLO 205) was 55 µM, the TGI (COLO 205; read-out: pTGI (converted)) was 25.7 µM and the GI50 (HCC 2998) was 12.9 µM. It also gave an LC50 (HCC 2998) of 56.2 µM, a TGI (HCC 2998; read-out: pTGI (converted)) of 26.9 µM and a GI50 (HCT-15) of 12.3 µM. It also gave an LC50 (HCT-15) of 66.1 µM, a TGI (HCT-15; read-out: pTGI (converted)) of 28.8 µM and a GI50 (KM12) of 1910 nM. For the same compound, the LC50 (KM12) was 8.32 µM, the TGI (KM12; read-out: pTGI (converted)) was 3.98 µM and the GI50 (SF-268) was 10.5 µM. For the same compound, the LC50 (SF-268) was 63.1 µM, the TGI (SF-268; read-out: pTGI (converted)) was 25.7 µM and the LC50 (SF-295) was 69.2 µM. It also gave a GI50 (SF-295; read-out: GI50) of 5.01 µM, a GI50 (SF-295; read-out: pGI50 (converted)) of 5.01 µM and a TGI (SF-295; read-out: pTGI (converted)) of 21.4 µM. The GI50 (SNB-19) was 12.6 µM, the LC50 (SNB-19) was 55 µM and the TGI (SNB-19; read-out: pTGI (converted)) was 26.3 µM. It also gave a GI50 (SNB-75) of 2950 nM, an LC50 (SNB-75) of 37.2 µM and a TGI (SNB-75; read-out: pTGI (converted)) of 13.8 µM. It also gave a GI50 (LOX IMVI) of 1380 nM, an LC50 (LOX IMVI) of 6.17 µM and a TGI (LOX IMVI; read-out: pTGI (converted)) of 2880 nM. The GI50 (M14) was 12.9 µM, the LC50 (M14) was 57.5 µM and the TGI (M14; read-out: pTGI (converted)) was 26.9 µM. For the same compound, the GI50 (SK-MEL-2) was 15.5 µM, the LC50 (SK-MEL-2) was 75.9 µM and the TGI (SK-MEL-2; read-out: pTGI (converted)) was 33.9 µM. The GI50 (SK-MEL-28) was 12 µM, the CC50 (SK-MEL-28; [1]) was 56.2 µM and the TGI (SK-MEL-28; read-out: pTGI (converted)) was 25.7 µM. The GI50 (SK-MEL-5) was 7.08 µM, the LC50 (SK-MEL-5) was 44.7 µM and the TGI (SK-MEL-5; read-out: pTGI (converted)) was 20 µM. It also gave a GI50 (UACC-257) of 16.2 µM, an LC50 (UACC-257) of 93.3 µM and a TGI (UACC-257; read-out: pTGI (converted)) of 38.9 µM. It also gave a GI50 (UACC-62) of 14.1 µM, an LC50 (50% lethal concentration) (UACC-62) of 63.1 µM and a TGI (UACC-62; read-out: pTGI (converted)) of 29.5 µM. The GI50 (IGROV-1) was 2950 nM, the LC50 (IGROV-1) was 53.7 µM and the TGI (IGROV-1; read-out: pTGI (converted)) was 7.94 µM. It also gave a GI50 (OVCAR-3) of 12 µM, an LC50 (OVCAR-3) of 58.9 µM and a TGI (OVCAR-3; read-out: pTGI (converted)) of 26.9 µM. For the same compound, the GI50 (OVCAR-4) was 12.6 µM, the LC50 (OVCAR-4) was greater than 100 µM and the TGI (OVCAR-4; read-out: pTGI (converted)) was 37.2 µM. It also gave a GI50 (NCI/ADR-RES) of 3.89 µM, an LC50 (NCI/ADR-RES) of 50.1 µM and a TGI (NCI/ADR-RES; read-out: pTGI (converted)) of 14.1 µM. The GI50 (SK-OV-3) was 17 µM, the LC50 (SK-OV-3) was 57.5 µM and the TGI (SK-OV-3; read-out: pTGI (converted)) was 30.9 µM. The GI50 (786-0) was 3.31 µM, the CC50 (786-0; [1]) was 38.9 µM and the TGI (786-0; read-out: pTGI (converted)) was 10.2 µM. The GI50 (CAKI-1) was 10.2 µM, the LC50 (CAKI-1) was 53.7 µM and the TGI (CAKI-1; read-out: pTGI (converted)) was 23.4 µM. For the same compound, the GI50 (SN12C) was 14.5 µM, the LC50 (SN12C) was greater than 100 µM and the TGI (SN12C; read-out: pTGI (converted)) was 39.8 µM. For the same compound, the GI50 (T47D) was 12.3 µM, the LC50 (T47D) was 77.6 µM and the TGI (T47D; read-out: pTGI (converted)) was 30.9 µM.
